One block for each compound: values may come before it.
Experiments:
Glucocorticoid receptor [1] = molecular target: T1, Glucocorticoid receptor (Homo sapiens, UniProt P04150); assay: Displacement of [3H]dexamethasone from human Glucocorticoid receptor (GR); Value ranges from 215-217 nM
T1 sequence (P04150 whole entry): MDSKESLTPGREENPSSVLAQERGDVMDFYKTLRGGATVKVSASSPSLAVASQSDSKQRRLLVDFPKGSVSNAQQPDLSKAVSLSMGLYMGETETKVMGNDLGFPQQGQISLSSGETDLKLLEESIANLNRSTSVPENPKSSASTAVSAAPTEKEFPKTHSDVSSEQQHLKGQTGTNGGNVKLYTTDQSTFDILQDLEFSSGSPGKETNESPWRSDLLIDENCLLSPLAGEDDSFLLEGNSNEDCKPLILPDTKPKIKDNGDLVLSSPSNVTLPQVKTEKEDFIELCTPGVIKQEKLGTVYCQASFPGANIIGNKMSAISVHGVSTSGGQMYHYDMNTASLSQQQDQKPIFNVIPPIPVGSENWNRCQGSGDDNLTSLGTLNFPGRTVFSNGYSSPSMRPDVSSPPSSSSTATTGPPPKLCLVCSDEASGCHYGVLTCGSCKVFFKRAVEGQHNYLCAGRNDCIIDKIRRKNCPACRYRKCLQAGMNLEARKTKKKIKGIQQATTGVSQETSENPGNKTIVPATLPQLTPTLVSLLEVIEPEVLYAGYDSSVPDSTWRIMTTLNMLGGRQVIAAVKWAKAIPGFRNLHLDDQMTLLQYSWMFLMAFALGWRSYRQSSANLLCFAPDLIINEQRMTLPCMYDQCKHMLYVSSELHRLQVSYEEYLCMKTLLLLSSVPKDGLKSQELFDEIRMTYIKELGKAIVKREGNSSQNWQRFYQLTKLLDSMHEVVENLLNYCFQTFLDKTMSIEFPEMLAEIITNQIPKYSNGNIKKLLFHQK
Outline: (§1)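 Binding to human GR; IC50 reported as the geometric mean of two experiments (three for some values), each run in duplicate, with the range of the experiments given.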

Glucocorticoid receptor [2] = molecular target: T1, Glucocorticoid receptor; assay: Effect on human Glucocorticoid receptor (GR) in a whole cell assay to measure functional cellular GR-antagonism (GRAF)
Glucocorticoid receptor [3] = molecular target: T1, Glucocorticoid receptor; assay: Displacement of [3H]dexamethasone from human Glucocorticoid receptor (GR); Value ranges from 26-67 nM; outline: as §1
Glucocorticoid receptor [4] = molecular target: T1, Glucocorticoid receptor; assay: Displacement of [3H]dexamethasone from human Glucocorticoid receptor (GR); Value ranges from 44-53 nM
Glucocorticoid receptor [5] = molecular target: T1, Glucocorticoid receptor; assay: Displacement of [3H]dexamethasone from human Glucocorticoid receptor (GR); Value ranges from 28-34 nM
Glucocorticoid receptor [6] = molecular target: T1, Glucocorticoid receptor
Androgen receptor = molecular target: T2, Androgen receptor (Homo sapiens, UniProt P10275); assay: Displacement of [3H]mibolerone from human Androgen receptor
T2 sequence (P10275 whole entry): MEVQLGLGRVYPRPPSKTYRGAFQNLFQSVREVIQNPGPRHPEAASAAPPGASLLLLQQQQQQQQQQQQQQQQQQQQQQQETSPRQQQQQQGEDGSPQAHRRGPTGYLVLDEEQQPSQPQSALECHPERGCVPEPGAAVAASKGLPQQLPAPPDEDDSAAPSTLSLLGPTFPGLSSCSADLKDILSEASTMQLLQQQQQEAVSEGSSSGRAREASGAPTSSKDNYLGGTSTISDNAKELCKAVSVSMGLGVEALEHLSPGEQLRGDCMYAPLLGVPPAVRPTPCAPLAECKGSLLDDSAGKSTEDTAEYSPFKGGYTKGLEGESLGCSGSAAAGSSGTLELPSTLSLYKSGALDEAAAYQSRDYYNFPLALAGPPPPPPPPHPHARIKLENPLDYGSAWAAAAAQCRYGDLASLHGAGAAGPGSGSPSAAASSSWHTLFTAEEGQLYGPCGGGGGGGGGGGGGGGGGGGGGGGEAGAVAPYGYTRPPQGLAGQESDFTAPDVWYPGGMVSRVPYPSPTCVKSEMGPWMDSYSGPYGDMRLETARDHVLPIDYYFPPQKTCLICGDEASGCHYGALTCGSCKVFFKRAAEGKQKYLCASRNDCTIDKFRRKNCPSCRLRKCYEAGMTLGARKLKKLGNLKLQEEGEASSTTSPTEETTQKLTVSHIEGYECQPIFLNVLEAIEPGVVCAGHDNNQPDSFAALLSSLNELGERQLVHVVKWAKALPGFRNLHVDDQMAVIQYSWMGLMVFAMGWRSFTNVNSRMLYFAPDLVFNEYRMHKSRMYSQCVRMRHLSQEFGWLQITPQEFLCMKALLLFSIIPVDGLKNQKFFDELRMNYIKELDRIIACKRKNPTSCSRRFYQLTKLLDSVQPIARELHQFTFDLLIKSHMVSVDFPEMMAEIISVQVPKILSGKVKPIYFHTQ

Estrogen receptor = molecular target: T3, Estrogen receptor (Homo sapiens, UniProt P03372); assay: Displacement of [3H]estradiol from human estrogen receptor alpha
T3 sequence (P03372 whole entry): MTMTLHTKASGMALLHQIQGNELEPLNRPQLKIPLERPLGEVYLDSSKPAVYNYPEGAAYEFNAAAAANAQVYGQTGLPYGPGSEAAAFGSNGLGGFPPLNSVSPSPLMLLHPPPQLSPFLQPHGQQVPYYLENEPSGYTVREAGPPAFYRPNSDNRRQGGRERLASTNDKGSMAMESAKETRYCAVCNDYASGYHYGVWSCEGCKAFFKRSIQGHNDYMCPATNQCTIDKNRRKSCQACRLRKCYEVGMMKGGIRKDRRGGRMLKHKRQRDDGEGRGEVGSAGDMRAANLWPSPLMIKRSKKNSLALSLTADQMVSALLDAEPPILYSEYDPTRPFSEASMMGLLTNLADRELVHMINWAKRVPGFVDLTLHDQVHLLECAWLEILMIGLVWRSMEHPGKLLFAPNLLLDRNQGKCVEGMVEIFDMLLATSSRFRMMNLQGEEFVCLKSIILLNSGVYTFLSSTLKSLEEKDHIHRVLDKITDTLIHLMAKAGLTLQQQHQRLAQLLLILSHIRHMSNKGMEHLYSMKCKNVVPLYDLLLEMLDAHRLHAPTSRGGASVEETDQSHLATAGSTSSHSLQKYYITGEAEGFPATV
Outline: (§2)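 Human steroid receptor (PR, MR, AR, ERα) binding measured by radioligand displacement, with IC50s determined in duplicate. Values without a range come from a single experiment, and values with a range are geometric means of repeat experiments.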

Glucocorticoid receptor [7] = molecular target: T1, Glucocorticoid receptor; assay: Displacement of [3H]dexamethasone from human Glucocorticoid receptor (GR); Value ranges from 3-3 nM
[8] = molecular target: T4, Mineralocorticoid receptor (Homo sapiens, UniProt P08235); assay: Displacement of [3H]aldosterone from human Mineralocorticoid receptor; outline: as §2
T4 sequence (P08235 whole entry): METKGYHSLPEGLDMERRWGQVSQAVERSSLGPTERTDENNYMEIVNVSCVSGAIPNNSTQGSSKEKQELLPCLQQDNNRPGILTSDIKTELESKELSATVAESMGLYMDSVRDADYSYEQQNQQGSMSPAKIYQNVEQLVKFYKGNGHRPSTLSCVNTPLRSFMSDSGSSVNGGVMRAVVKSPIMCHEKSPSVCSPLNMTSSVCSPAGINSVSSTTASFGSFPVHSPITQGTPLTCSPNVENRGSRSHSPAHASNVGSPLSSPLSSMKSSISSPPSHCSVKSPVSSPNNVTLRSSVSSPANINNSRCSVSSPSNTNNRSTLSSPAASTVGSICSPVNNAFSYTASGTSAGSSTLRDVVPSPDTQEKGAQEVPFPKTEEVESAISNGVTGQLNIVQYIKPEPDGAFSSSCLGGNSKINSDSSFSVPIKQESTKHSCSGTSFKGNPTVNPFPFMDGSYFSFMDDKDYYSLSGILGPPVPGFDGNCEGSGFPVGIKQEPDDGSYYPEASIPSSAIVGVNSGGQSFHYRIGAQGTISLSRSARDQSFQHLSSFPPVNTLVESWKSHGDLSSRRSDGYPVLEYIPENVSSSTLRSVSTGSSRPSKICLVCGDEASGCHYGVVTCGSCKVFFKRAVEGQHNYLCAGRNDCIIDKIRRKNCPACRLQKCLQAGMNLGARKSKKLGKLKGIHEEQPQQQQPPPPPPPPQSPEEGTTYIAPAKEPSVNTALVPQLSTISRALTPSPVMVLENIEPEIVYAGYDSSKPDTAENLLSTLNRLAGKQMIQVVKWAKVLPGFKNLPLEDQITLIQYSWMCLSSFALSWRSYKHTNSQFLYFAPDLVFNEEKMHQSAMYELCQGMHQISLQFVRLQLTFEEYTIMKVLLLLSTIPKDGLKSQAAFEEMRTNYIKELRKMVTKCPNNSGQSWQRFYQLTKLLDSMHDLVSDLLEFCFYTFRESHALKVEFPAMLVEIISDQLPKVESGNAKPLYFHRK

Glucocorticoid receptor [9] = molecular target: T1, Glucocorticoid receptor; remark: listed apart in the source
Glucocorticoid receptor [10] = molecular target: T1, Glucocorticoid receptor; assay: Displacement of [3H]dexamethasone from human Glucocorticoid receptor (GR); Value ranges from 106-131 nM
Glucocorticoid receptor [11] = molecular target: T1, Glucocorticoid receptor; assay: Displacement of [3H]dexamethasone from human Glucocorticoid receptor (GR); Value ranges from 150-220 nM; outline: as §1

IC50 (Glucocorticoid receptor [1]): 216 nM
SMILES: COc1cccc2c1-c1ccc(NS(C)(=O)=O)cc1C(c1cccc(O)c1)O2 (stereo not drawn)

IC50 (Glucocorticoid receptor [2]): 121 nM | IC50 (Glucocorticoid receptor [3]): 41 nM
SMILES: COc1cccc2c1-c1ccc(NS(=O)(=O)N(C)C)cc1C(c1ccccc1)O2 (stereo not drawn)

IC50 (Glucocorticoid receptor [4]): 48 nM | IC50 (Glucocorticoid receptor [2]): 434 nM
SMILES: COc1cccc2c1-c1ccc(NS(C)(=O)=O)cc1C(c1cccc(Oc3ccccc3)c1)O2 (stereo not drawn)

IC50 (Androgen receptor): > 10 µM | IC50 (Estrogen receptor): > 10 µM | IC50 (Glucocorticoid receptor [2]): 147 nM | IC50 (Glucocorticoid receptor [7]): 3 nM | IC50 [8]: 2150 nM
SMILES: COc1cccc2c1-c1ccc(NS(C)(=O)=O)cc1C(c1cccc(Cl)c1)O2 (stereo not drawn)

The next lines start with the compound.

SMILES: CCOC(=O)c1cccc(C2Oc3cccc(OC)c3-c3ccc(NS(C)(=O)=O)cc32)c1 (stereo not drawn)
IC50 (Glucocorticoid receptor [2]): 296 nM | IC50 (Glucocorticoid receptor [5]): 31 nM

SMILES: COc1cccc2c1-c1ccc(NCc3ccccc3)cc1C(c1ccccc1)O2 (stereo not drawn)
IC50 (Glucocorticoid receptor [2]): 402 nM | IC50 (Glucocorticoid receptor [6]): 910 nM

SMILES: CS(=O)(=O)Nc1ccc2c(c1)C(c1ccccc1)Oc1cccc(-c3cccs3)c1-2 (stereo not drawn)
IC50 (Glucocorticoid receptor [9]): 656 nM

SMILES: COc1cccc2c1-c1ccc(NC(C)=O)cc1C(c1ccccc1)O2 (stereo not drawn)
IC50 (Glucocorticoid receptor [10]): 117 nM | IC50 (Glucocorticoid receptor [2]): 69 nM

SMILES: CS(=O)(=O)Nc1ccc2c(c1)C(c1ccccc1)Oc1cccc(CO)c1-2 (stereo not drawn)
IC50 (Glucocorticoid receptor [11]): 180 nM

From ChEMBL document CHEMBL1147539, “Synthesis and biological evaluation of novel, selective, nonsteroidal glucocorticoid receptor antagonists” (Bioorg Med Chem Lett, 2004)
